Source: PubChem (several laboratories)
Granule exo inh – blocks lytic granule exocytosis. TALL-104 LAMP-1 surface exposure, flow cytometry; cells stimulated with thapsigargin and PMA. inhibition, % at 10 µM. 0.66% of 360,000 active. AID 651702;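 active = inhibition above about 55%, limit read from the data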
HGIII-sPLA2 inh – Inhibits HGIII-sPLA2 liposome hydrolysis, primary screen; QFRET BODIPY PC-A2 liposome hydrolysis, fluorescence; inhibition, % at 12.2 µM; 0.56% of 370,000 active;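 active = inhibition above mean plus 3 SD of compounds lying within the high and low control bounds, cut at about 19% in these data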;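 also: 0% = median of test compound wells and 100% = no enzyme DMSO wells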
NTR1 agonist – activates human neurotensin receptor 1. P30989. NTR1-U2OS beta-arrestin-GFP spot imaging, agonist mode. activation, % at 20 µM. 0.17% of 330,000 active. AID 493036;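 active = activation at or above 40% of the spot to cytoplasm intensity ratio, with at least 20 cells analyzed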;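 also: 0% = DMSO without peptide and 100% = 100 nM NTR1 peptide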
Target sequence (P30989 whole entry, looked up): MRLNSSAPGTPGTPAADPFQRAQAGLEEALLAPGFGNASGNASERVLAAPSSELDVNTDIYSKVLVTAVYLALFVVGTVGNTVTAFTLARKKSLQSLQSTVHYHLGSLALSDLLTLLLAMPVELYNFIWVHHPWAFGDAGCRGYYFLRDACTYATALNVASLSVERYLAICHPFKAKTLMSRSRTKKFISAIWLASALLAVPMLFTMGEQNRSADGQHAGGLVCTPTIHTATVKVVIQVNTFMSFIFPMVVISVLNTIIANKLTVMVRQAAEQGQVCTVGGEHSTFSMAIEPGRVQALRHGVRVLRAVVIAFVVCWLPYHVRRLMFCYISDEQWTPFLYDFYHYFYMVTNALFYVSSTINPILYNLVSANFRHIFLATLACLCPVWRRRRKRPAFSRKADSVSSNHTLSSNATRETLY
A1 inh – inhibitors of the anti-apoptotic protein A1, read as caspase activation; caspase activation, % (test concentration not listed); 0.066% of 330,000 active; MEF A1-2A-BIM cells, Caspase-Glo 3/7 luminescence, 3 h; percent of clofoctol response, vehicle zero;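 active = over half of replicate activation scores above 10%, or exactly half above 10 with the replicate mean above 10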
MC4R barr agon – activates human MC4R beta-arrestin recruitment; activation, % at 8.9 µM; U2OS MC4R beta-arrestin complementation, luminescence; percent of melanotan II response, DMSO zero; P32245; AID 540308; 0.98% of 360,000 active;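 active = activation above a per-plate cutoff, the mean activation of sample wells on that plate plus 3 SD, cut at about 8% in these data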
MC4R antag cAMP – antagonists of human melanocortin 4 receptor (MC4R). inhibition, % at 6.5 µM. MC4R-expressing cells, MTII-stimulated cAMP, LANCE TR-FRET. 0.48% of 360,000 active;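 active = inhibition above its plate's cutoff, the mean of tested wells on that plate plus 3 SD, cut at about 29% in these data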;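 also: 0% = Melanotan II alone and 100% = Melanotan II plus saturating MCL0020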
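Material: human MC4R-expressing U2OS cells. Probe or stimulus: Melanotan II challenge. Dosing: 6.5 µM single dose. Times: 30-min compound, 1-h challenge, 1-h detection, room temperature. Technique: TR-FRET with Eu-cAMP and labeled anti-cAMP, 671 nm. Replication: singlicate.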
Starred values were filed as active, the others as inactive; . = not tested or not shown. The list is not random: actives were taken first. Their share in the collection is about 2.5%.

SMILES	Granule exo inh	HGIII-sPLA2 inh	NTR1 agonist	A1 inh	MC4R barr agon	MC4R antag cAMP
CCOC(=O)Cc1ccc(Nc2nc(NC)nc3ccsc23)cc1	-1.6	-8.8	.	.	-1.0	-12.2
N#C/C(=C/c1ccc(N2CCOCC2)o1)c1ccc(Br)cc1	67.4*	-10.2	-2.4	3.5	-0.8	7.5
CCn1cc(CCC(=O)Nc2ccc(Oc3cccnc3)cc2)c2ccccc21	.	-2.4	.	.	.	.
C=Cc1ccc(C(=O)N(Cc2ccc(F)cc2)C(C(=O)N(C)C2CCCC2)c2ccc(OC)c(OC)c2)cc1 (stereo not given)	.	6.5	.	.	.	.
CCOC(=O)C1=C(C(=O)OCC)C2N(Cc3ccc(C#N)cc3)c3ccccc3[C@@]23C[C@@H](C(=O)OC)N(S(=O)(=O)c2ccc(C)cc2)C3=N1 (stereo not given in full)	.	13.2	.	.	.	.
C/C(CC(=O)Nc1ccccn1)=N\NC(=O)c1cccc(C)c1	-0.5	0.8	1.1	-0.1	1.2	33.6*
Brc1ccc2c(c1)OCCOCCOc1cc(Br)ccc1OCCOCCOCCO2	60.2*	.	25.3	-0.3	2.6	8.5
Cc1cc(N2CCN(C(=O)OC(C)(C)C)C[C@H]2C)ccc1N1CC[C@@H](O)C1	.	0.4	.	.	.	.
CCC(=O)NCC[C@@H]1CCc2ccc3c(c21)CCO3	.	1.3	.	.	.	.
N#CCC1(O)C(=O)N(Cc2ccccc2)c2ccccc21 (stereo not given)	-3.5	5.0	.	.	.	.
COc1ccccc1N(CC(=O)NC1CCCC1)S(=O)(=O)c1ccc(C)cc1	16.2	4.8	2.9	1.2	-0.5	3.7
Cc1ccc(-c2cc(C(=O)Nc3ccncc3)c3ccccc3n2)cc1	9.4	7.7	1.3	-0.5	8.9*	6.2
Cc1cccn2c(=O)c(/C=C(\C#N)C(=O)NC3CCS(=O)(=O)C3)c(Oc3ccccc3Cl)nc12 (stereo not given)	-2.1	-2.0	8.8	-0.6	-1.0	9.2
CCc1ccc2c(c1)Sc1ccccc1CC2N1CCN(C)CC1 (stereo not given)	57.5*	-10.3	11.7	1.1	3.2	3.2
COc1ccc(NC(=O)/C(C#N)=C/c2ncc([N+](=O)[O-])n2C)c(OC)c1	97.0*	1.6	-1.1	0.8	-1.5	-12.7
CCNC(=S)NS(=O)(=O)c1ccc(F)cc1	-0.1	6.1	0.6	1.0	-0.3	9.6
O=[N+]([O-])c1nn(-c2ccccc2)[n+]([O-])c1N1CCN(c2ccccc2F)CC1	-3.2	10.1	2.3	0.4	9.3*	-4.6
CC(=O)N1CCc2cc(Br)c(S(=O)(=O)CCC(=O)N3CCN(c4ccccn4)CC3)cc21	.	3.5	.	.	.	.
O=C(NNc1ccccc1)Nc1cc(Cl)ccc1Cl	-1.3	0.0	.	.	1.6	8.1
COc1ccc(NC(=O)CSc2nc(C)cc(=O)[nH]2)cc1OC	.	6.5	.	.	.	.
COC(=O)C1=C(C)N(C)C(=NCc2cc(OC)c(OC)c(OC)c2)NC1c1cccc(F)c1 (stereo not given)	.	-4.5	.	.	.	.
CCCn1c(C)cc(C(=O)COC(=O)c2cc(=O)[nH]c3ccccc23)c1C	-13.3	3.4	.	.	8.9*	-4.0
C[C@@H]1CN([C@@H](C)CO)C(=O)c2cccc(NC(=O)Nc3cccc4ccccc34)c2O[C@H]1CN(C)S(=O)(=O)c1ccc2c(c1)OCCO2	.	-23.0	.	.	.	.
Cc1ccc2c(c1)C(CS(=O)(=O)NCCc1ccccc1)NC2 (stereo not given)	.	-0.4	.	.	.	.
CC(C)C[C@@H](CN1CCCC1CN1C(=S)NC[C@@H]1Cc1ccc(O)cc1)N1C[C@H](Cc2ccc(O)cc2)N(CC2CCCCCC2)C1=S (stereo not given in full)	56.3*	-23.2	.	.	0.8	13.5
SMILES	Granule exo inh	HGIII-sPLA2 inh	NTR1 agonist	A1 inh	MC4R barr agon	MC4R antag cAMP
CCC[C@H]1[C@@H](NC(=O)c2ccc(C)cc2)CC[C@@]23CCCN2C(=O)CCC[C@@H]13	.	2.4	.	.	.	.
COc1ccc(-c2cc(CC3(C(=O)O)CCN(C(=O)OC(C)(C)C)CC3)on2)c(OC)c1	-5.5	-7.2	0.4	-0.7	0.8	3.1
COc1cccc(-c2cc(C(=O)Nc3cc(C)on3)no2)c1	-0.2	-0.2	0.1	-2.2	8.5*	0.7
COc1ccc(NC(=O)c2ccc(NC3CC(=O)N(c4ccc(C)cc4C)C3=O)cc2)cc1 (stereo not given)	-0.9	-7.4	3.8	1.0	8.2*	9.7
Cc1cccc(N=NC(=S)NNc2cccc(C)c2)c1	12.9	26.5*	.	.	-2.9	-7.3
COc1ccc(/C=N/Nc2nc(-c3cccc(S(=O)(=O)N4CCCC4)c3)cs2)cc1OC	-24.8	-1.1	-0.1	0.3	0.8	7.6
CCCCNC(=O)C1(C(=O)c2ccc(OC)cc2)CC(C(=O)OCC)=NO1 (stereo not given)	.	-0.5	.	.	.	.
CCOc1ccc(NC(=O)NCCCCc2ccccc2)cc1	-1.1	-2.7	0.8	0.5	9.0*	-1.4
COc1ccc(NC(=O)c2cc(-c3ccc(C)o3)nc3ccccc23)cc1OC	63.7*	-8.1	2.9	-0.6	0.6	-5.7
O=C(O)C1C2C=CC(O2)C1C(=O)Nc1ccccc1C(F)(F)F (stereo not given)	83.1*	1.9	0.3	1.4	1.1	4.3
N#C/C(=C/c1ccc(N2CCCCCC2)o1)c1cccc(F)c1	24.6	-13.2	-4.1	1.8	8.7*	10.5
CCOc1ccc(C(C)=O)cc1N1C(=O)C2C3C=CC(O3)C2C1=O (stereo not given)	104.6*	.	0.3	-0.7	-0.2	-7.4
Cc1cc(NC(c2ccc(Cl)cc2)c2ccc3cccnc3c2O)no1 (stereo not given)	1.7	35.2*	1.2	-1.3	-3.0	2.0
Cn1c(C(=O)Nc2ccc3c(c2)OCCO3)cc2c(=O)n(C)c3ccccc3c21	79.6*	-13.0	5.0	0.8	1.3	1.5
CCCCCCCCCCCCCCCC[n+]1ccc(C(N)=O)cc1	-0.7	-5.2	0.6	0.6	9.2*	21.6
COc1ccc(CCNC(=O)COC(=O)Cn2cnc3ccccc3c2=O)cc1	-0.8	0.3	1.5	-0.1	-0.2	13.6
CCN(CC)S(=O)(=O)c1ccc(F)c(C(=O)OC2CC(C)OC2=O)c1 (stereo not given)	5.9	7.3	2.2	2.2	-0.7	26.6
CCc1ccc(NC(=O)CCc2nc3cccnc3n2Cc2ccc(OC)cc2)cc1	-0.9	-11.6	-0.3	-0.3	8.5*	7.4
Cc1ccc2nc(-c3ccc(NC(=O)CSc4ccccc4)cc3)[nH]c2c1	15.6	-2.3	3.8	-4.3	9.0*	9.9
CCNC(=O)COc1ccc(-c2ccccc2)cc1	5.4	-7.5	-2.6	-1.8	2.5	8.7
COc1ccc2o/c(=N\O)c(C(=O)Nc3ccccc3OC)cc2c1	63.5*	-1.4	12.9	-0.7	4.4	-13.9
Cc1cc(Cl)ccc1OC(C)C(=O)NCCCCc1ccccc1 (stereo not given)	0.5	-3.0	8.4	-0.2	9.0*	14.5
CC(C)COC(=O)NCC12C=CC(O1)C1C(=O)N(c3ccc(Cl)cc3)C(=O)C12 (stereo not given)	90.9*	-0.3	-1.0	-1.0	-2.2	6.4
CCCCN1CC(COCc2ccccc2)Oc2cccc(Sc3ccc(OC)c(OC)c3)c2S1(=O)=O (stereo not given)	.	-4.9	.	.	.	.
